{"data": "Experimental data from different studies", "target": "Tyrosine-protein kinase Mer (MERTK, Homo sapiens, UniProt Q12866)", "Residues used in one study (Q12866 21-999)": "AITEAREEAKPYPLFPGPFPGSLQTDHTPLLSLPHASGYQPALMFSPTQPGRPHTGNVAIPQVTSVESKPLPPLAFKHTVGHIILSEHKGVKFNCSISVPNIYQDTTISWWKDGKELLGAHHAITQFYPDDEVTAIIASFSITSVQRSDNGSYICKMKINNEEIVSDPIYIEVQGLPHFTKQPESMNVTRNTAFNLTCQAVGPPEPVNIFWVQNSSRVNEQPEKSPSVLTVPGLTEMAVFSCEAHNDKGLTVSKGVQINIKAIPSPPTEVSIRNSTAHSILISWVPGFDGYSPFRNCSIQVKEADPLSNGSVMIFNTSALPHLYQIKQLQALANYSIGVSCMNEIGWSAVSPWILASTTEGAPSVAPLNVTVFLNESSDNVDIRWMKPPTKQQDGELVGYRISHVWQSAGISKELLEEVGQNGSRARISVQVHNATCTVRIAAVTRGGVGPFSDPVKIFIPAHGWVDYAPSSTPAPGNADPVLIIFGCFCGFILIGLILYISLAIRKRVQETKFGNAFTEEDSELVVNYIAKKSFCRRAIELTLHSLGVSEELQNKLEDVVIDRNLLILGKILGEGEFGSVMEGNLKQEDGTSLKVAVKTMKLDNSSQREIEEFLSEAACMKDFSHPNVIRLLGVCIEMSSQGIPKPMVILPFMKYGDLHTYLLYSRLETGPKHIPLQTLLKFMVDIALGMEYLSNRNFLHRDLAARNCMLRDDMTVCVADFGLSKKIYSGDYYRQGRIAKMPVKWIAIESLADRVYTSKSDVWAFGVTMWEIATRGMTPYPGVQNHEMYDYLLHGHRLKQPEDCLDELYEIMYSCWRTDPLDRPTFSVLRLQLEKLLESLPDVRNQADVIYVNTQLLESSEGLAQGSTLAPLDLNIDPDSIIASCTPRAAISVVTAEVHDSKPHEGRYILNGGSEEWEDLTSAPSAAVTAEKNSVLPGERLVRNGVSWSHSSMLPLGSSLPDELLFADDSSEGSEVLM", "note": "Compare with care: the assays were run in different laboratories."}
{"SMILES": "COc1cc2nccc(Oc3ccc(NC(=O)c4c5n(n(-c6ccc(F)cc6)c4=O)CCCC5)cc3)c2cc1OC", "effect on": "enzyme activity", "action": "inhibitor", "concentration": "0.1 µM", "measurement": "inhibition", "result": "100%"}
{"SMILES": "CC1(C)NC(=O)c2[nH]c3c(Cl)c(Cl)ccc3c2C1C#N (stereo not drawn)", "effect on": "thermal stability", "technique": "DSF", "concentration": "10 µM", "measurement": "ΔTm", "result": "-1.1 °C"}
{"SMILES": "COc1cc2c(N3CCN(C(=O)Nc4ccc(OC(C)C)cc4)CC3)ncnc2cc1OCCCN1CCCCC1", "effect on": "cell-free assay", "concentration": "0.5 µM", "measurement": "remaining signal", "result": "106%"}
{"SMILES": "O=C(Nc1cnn(-c2csc(C(=O)NC3COC3)c2)c1)Nc1ccccc1Cl", "effect on": "enzyme activity", "action": "inhibitor", "concentration": "5 µM", "measurement": "remaining activity", "result": "92.7%"}
{"SMILES": "CNC(=O)c1cc2c(Oc3ccc(NC(=O)C4(C(=O)Nc5ccc(F)cc5)CC4)cc3)ccnc2cc1OC", "effect on": "enzyme activity", "action": "inhibitor", "technique": "radiometric", "concentration": "1 µM", "measurement": "inhibition", "result": "99%"}
{"SMILES": "CC(C)(O)c1cncc(-c2nc3ccc(F)cc3n2C2CC2)c1", "effect on": "cell-free assay", "technique": "competition with immobilised ligand", "concentration": "1 µM", "measurement": "remaining binding", "result": "96%"}
{"SMILES": "Cn1c2c(Cl)c(Cl)ccc2c2cc[nH]c(=O)c21", "effect on": "thermal stability", "technique": "DSF", "concentration": "10 µM", "measurement": "ΔTm", "result": "1.3 °C"}
{"SMILES": "Cn1nc(C(F)(F)F)cc1-c1cnc(N2CCc3cc(S(=O)(=O)Nc4c(F)cc(Cl)cc4F)cc(N4CCCC4=O)c32)nc1", "effect on": "cell-free assay", "technique": "competition with immobilised ligand", "concentration": "1 µM", "measurement": "remaining binding", "result": "100%"}
{"SMILES": "Cn1c2c(c3ccccc31)C(C#N)C(C)(C)NC2=O (stereo not drawn)", "effect on": "thermal stability", "technique": "DSF", "concentration": "10 µM", "measurement": "ΔTm", "result": "0.8 °C"}
{"SMILES": "CCCOc1ccc(OC)c(F)c1C(=O)c1ccc(C(=O)N[C@@H]2CNC[C@H]2NC(=O)c2ccc3[nH]ncc3c2)cc1", "effect on": "enzyme activity", "action": "inhibitor", "concentration": "10 µM", "measurement": "remaining activity", "result": "36%"}
{"SMILES": "CNCc1ccccc1-c1csc([C@H](C)Nc2nc(C)nc3cc(OC)c(OC)cc23)c1", "effect on": "cell-free assay", "technique": "competition with immobilised ligand", "concentration": "1 µM", "measurement": "remaining binding", "result": "72%"}
{"SMILES": "Nc1ncnc2occ(-c3ccc(NC(=O)Nc4cc(C(F)(F)F)ccc4F)cc3)c12", "effect on": "cell-free assay", "concentration": "20 µM", "measurement": "remaining signal", "result": "0.25%"}
{"SMILES": "CN1CC(Oc2cnc(C#N)cc2-c2ccn3nc(NC(=O)C4CC4)cc3c2)C1", "effect on": "enzyme activity", "action": "inhibitor", "concentration": "1 µM", "measurement": "inhibition", "result": "0%"}
{"SMILES": "Cc1ccc(C(=O)NCc2ccsc2)cc1C#Cc1cn(C(C)C)c2ncnc(N)c12", "effect on": "enzyme activity", "action": "inhibitor", "concentration": "1 µM", "measurement": "activity vs control", "result": "71%"}
{"SMILES": "Cn1c2c(Cl)c(Cl)ccc2c2cc(N)[nH]c(=O)c21", "effect on": "thermal stability", "technique": "DSF", "concentration": "10 µM", "measurement": "ΔTm", "result": "0.1 °C"}
{"SMILES": "O=C(NS(=O)(=O)c1ccc(NCC2CCOCC2)c([N+](=O)[O-])c1)c1ccc(N2CCN(Cc3ccc(C(F)(F)F)cc3-c3ccc(Cl)cc3)CC2)cc1Oc1cnc2[nH]ccc2c1", "effect on": "cell-free assay", "technique": "competition with immobilised ligand", "concentration": "1 µM", "measurement": "remaining binding", "result": "100%"}
{"SMILES": "CC(C)(O)[C@H]1CC[C@H](Nc2ccc3ncc(-c4cccc(C(F)(F)F)c4)n3n2)CC1", "effect on": "enzyme activity", "action": "inhibitor", "concentration": "1 µM", "measurement": "remaining activity", "result": "64.1%"}
{"SMILES": "CNC(=O)c1cc(Oc2ccc(NC(=O)Nc3ccc(Cl)c(C(F)(F)F)c3)cc2)ccn1", "effect on": "enzyme activity", "action": "inhibitor", "concentration": "10 µM", "measurement": "inhibition", "result": "82%"}
{"SMILES": "CN(C)C(=O)Cn1cc(-c2nc([C@@](C)(c3ccc(-c4cnc(N)nc4)cc3)C3CC3)no2)cn1", "effect on": "cell-free assay", "technique": "competition with immobilised ligand", "concentration": "1 µM", "measurement": "remaining binding", "result": "100%"}
{"SMILES": "Cc1ccc(Nc2nccc(N(C)c3ccc4c(C)n(C)nc4c3)n2)cc1S(N)(=O)=O", "effect on": "enzyme activity", "action": "inhibitor", "concentration": "10 µM", "measurement": "inhibition", "result": "87%"}
{"SMILES": "CCN1CCC2(CC1)NC(=O)c1c(c3ccc(Cl)c(Cl)c3n1C)C2C#N (racemic)", "effect on": "thermal stability", "technique": "DSF", "concentration": "10 µM", "measurement": "ΔTm", "result": "1 °C"}
{"SMILES": "CC(C)(C)c1nc2c(s1)c1nc(N)ncc1c1ccc(NS(=O)(=O)c3c(F)cccc3F)c(F)c12", "effect on": "enzyme activity", "action": "inhibitor", "technique": "radiometric", "concentration": "1 µM", "measurement": "remaining activity", "result": "124%"}
{"SMILES": "COc1cc2ncnc(Nc3ccc(Oc4ccccc4)cc3C)c2cc1OC", "effect on": "enzyme activity", "action": "inhibitor", "concentration": "1 µM", "measurement": "inhibition", "result": "87%"}
{"SMILES": "Cc1sc(C(=O)NC2COC2)cc1-n1cc(NC(=O)Nc2c(F)cccc2Cl)cn1", "effect on": "enzyme activity", "action": "inhibitor", "concentration": "10 µM", "measurement": "remaining activity", "result": "103%"}
{"SMILES": "COc1ccc2c(O[C@@H]3C[C@H]4C(=O)N[C@]5(C(=O)O)CC5/C=C\\CCCCC[C@H](NC(=O)OC5CCCC5)C(=O)N4C3)cc(-c3csc(NC(=O)C(C)C)n3)nc2c1C (stereo partly drawn)", "effect on": "cell-free assay", "technique": "competition with immobilised ligand", "concentration": "1 µM", "measurement": "remaining binding", "result": "70%"}
{"SMILES": "CCN(CC)CCNC(=O)c1c(C)[nH]c(/C=C2\\C(=O)Nc3ccc(F)cc32)c1C", "effect on": "enzyme activity", "action": "inhibitor", "concentration": "10 µM", "measurement": "inhibition", "result": "98%"}
{"SMILES": "CCCCN(CCCC)C(=O)CN1C[C@H](c2cc(OC)c3c(c2)OCO3)[C@@H](C(=O)O)[C@@H]1CC(C)(C)CCC", "effect on": "cell-free assay", "technique": "competition with immobilised ligand", "concentration": "1 µM", "measurement": "remaining binding", "result": "100%"}
{"SMILES": "O=c1cc(-c2cccc3c2Sc2ccccc2S3)oc(N2CCOCC2)c1", "effect on": "enzyme activity", "action": "inhibitor", "concentration": "0.5 µM", "measurement": "remaining activity", "result": "97%"}
{"SMILES": "CCCS(=O)(=O)Nc1ccc(F)c(C(=O)c2c[nH]c3ncc(-c4ccc(Cl)cc4)cc23)c1F", "effect on": "enzyme activity", "action": "inhibitor", "concentration": "1 µM", "measurement": "inhibition", "result": "< 10%"}
{"SMILES": "CCCOc1ccc([C@H]2[C@H](C(=O)O)[C@@H](c3ccc4c(c3)OCO4)CN2CC(=O)Nc2c(CC)cccc2CC)cc1", "effect on": "cell-free assay", "technique": "competition with immobilised ligand", "concentration": "1 µM", "measurement": "remaining binding", "result": "87%"}
